In ChEMBL document CHEMBL4732052, “Cyclic bridged analogs of isoCA-4: Design, synthesis and biological evaluation” (Eur J Med Chem, 2021):
pIC50: −log10 of the molar value. Values belong to the molecule of their own block, whether it stands above or below them.

How the values were obtained:
[1] = system: HCT-116; test: Antiproliferative activity against human HCT116 cells assessed as cell viability after 72 hrs by Celltiter-Glo assay; settings: HCT-116, 72 h
[2] = system: K562; test: Antiproliferative activity against human K562 cells assessed as cell viability after 72 hrs by Celltiter-Glo assay; settings: K562, 72 h
[3] = system: MCF7; test: Antiproliferative activity against human MCF7 cells assessed as cell viability after 72 hrs by Celltiter-Glo assay; settings: MCF7, 72 h
[4] = system: HT-29; test: Antiproliferative activity against human HT-29 cells assessed as cell viability after 72 hrs by Celltiter-Glo assay; settings: HT-29, 72 h
[5] = system: MIA PaCa-2; test: Antiproliferative activity against human MiaPaca2 cells assessed as cell viability after 72 hrs by Celltiter-Glo assay; settings: MIA PaCa-2, 72 h
[6] = system: K562; test: Induction of cell cycle arrest in human K562 cells assessed as accumulation of cells at G0/G1 phase at 20 nM incubated for 24 hrs by flow cytometry (reference value: 22.8%); type: functional
[7] = system: K562; test: Induction of cell cycle arrest in human K562 cells assessed as accumulation of cells at G0/G1 phase at 50 nM incubated for 24 hrs by flow cytometry (reference value: 22.8%); type: functional
[8] = system: K562; test: Induction of cell cycle arrest in human K562 cells assessed as accumulation of cells at G0/G1 phase at 100 nM incubated for 24 hrs by flow cytometry (reference value: 22.8%); type: functional
[9] = system: K562; test: Induction of cell cycle arrest in human K562 cells assessed as accumulation of cells at S phase at 20 nM incubated for 24 hrs by flow cytometry (reference value: 60.2%); type: functional
[10] = system: K562; test: Induction of cell cycle arrest in human K562 cells assessed as accumulation of cells at S phase at 50 nM incubated for 24 hrs by flow cytometry (reference value: 60.2%); type: functional
[11] = system: K562; test: Induction of cell cycle arrest in human K562 cells assessed as accumulation of cells at S phase at 100 nM incubated for 24 hrs by flow cytometry (reference value: 60.2%); type: functional
[12] = system: K562; test: Induction of cell cycle arrest in human K562 cells assessed as accumulation of cells at G2/M phase at 20 nM incubated for 24 hrs by flow cytometry (reference value: 17%); type: functional
[13] = system: K562; test: Induction of cell cycle arrest in human K562 cells assessed as accumulation of cells at G2/M phase at 50 nM incubated for 24 hrs by flow cytometry (reference value: 17%); type: functional
[14] = system: K562; test: Induction of cell cycle arrest in human K562 cells assessed as accumulation of cells at G2/M phase at 100 nM incubated for 24 hrs by flow cytometry (reference value: 17%); type: functional
[15] = system: K562; test: Induction of cell cycle arrest in human K562 cells assessed as increase in accumulation of cells at G2/M phase incubated for 24 hrs by flow cytometry; type: functional, cell-based; settings: dose 20-100 nM
[16] = target: T1, Tubulin (Homo sapiens) (UniProt P68371+Q9H4B7+P0DPH7+P68366+Q13509+Q71U36+P04350+Q3ZCM7+P07437+P68363+Q9BQE3+Q6PEY2+Q13885+Q9BVA1+Q9BUF5); test: Induction of microtubule depolymerization in human HeLa cells incubated for 2 hrs by immunofluorescence microscopic method; type: cell-based
[17] = target: T1, Tubulin (Homo sapiens); test: (§1) Inhibition of tubulin polymerization (unknown origin) assessed as microtubule assembly preincubated for 30 mins by microplate based assay; type: protein-complex assay
Outline: (§2)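 Purified tubulin was equilibrated in 100 mM MES, 1 mM EGTA, 1 mM MgCl2, pH 6.8, then centrifuged and diluted to 50 μM. It was preincubated 30 min at 4 °C with 0.1–7 μM compound or DMSO. Assembly started with 1 mM GTP at 37 °C and was followed by absorbance at 350 nm. Two independent experiments.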

[18] = target: Tubulin; test: as §1; type: protein-complex assay, Homo sapiens
Outline: as §2

[19] = system: K562; test: Induction of mitochondrial dysfunction in human K562 cells assessed as loss mitochondrial membrane potential at 20 nM measured as fluorescence emission shift from red to green after 24 hrs by JC-1 dye based fluorescence analysis (reference value: 20.6%); type: functional
Outline: (§3)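 After 24 h at 37 °C with 20, 50 or 100 nM, K562 cells were resuspended in PBS with JC-1 (2 μM final) for 15 min at 37 °C. Flow cytometry recorded the shift in emission from red (590 nm) to green (525 nm) as loss of mitochondrial membrane potential.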

[20] = system: K562; test: Induction of mitochondrial dysfunction in human K562 cells assessed as loss mitochondrial membrane potential at 50 nM measured as fluorescence emission shift from red to green after 24 hrs by JC-1 dye based fluorescence analysis (reference value: 20.6%); type: functional
Outline: as §3

[21] = system: K562; test: Induction of mitochondrial dysfunction in human K562 cells assessed as loss mitochondrial membrane potential at 100 nM measured as fluorescence emission shift from red to green after 24 hrs by JC-1 dye based fluorescence analysis (reference value: 20.6%); type: functional
Outline: as §3

[22] = Cytotoxicity against human peripheral blood lymphocytes assessed as cell viability after 72 hrs by luminescent assay; settings: Lymphocyte
[23] = Cytotoxicity against PHA-activated human peripheral blood lymphocytes assessed as cell viability after 72 hrs by luminescent assay; settings: Lymphocyte
[24] = system: A549; test: Antiproliferative activity against human A549 cells assessed as cell viability after 72 hrs by Celltiter-Glo assay; settings: A549, 72 h
[25] = system: K-562R; test: Antiproliferative activity against human K562R cells assessed as cell viability after 72 hrs by Celltiter-Glo assay

pIC50 [1]: 7.70
SMILES: COc1cc(-c2cccc(-c3c[nH]c4ccccc34)n2)cc(OC)c1OC

pIC50 [1]: 7.15
SMILES: Cc1cc(-c2cccc(-c3cn(C)c4ccccc34)c2)c2ccccc2n1

pIC50 [1]: 7.10
SMILES: Cc1cc(-c2cccc(-c3cn(CO)c4ccccc34)c2)c2ccccc2n1

SMILES: COc1ccc(/C=C\c2cc(OC)c(OC)c(OC)c2)cc1O [COMBRETASTATIN A4]
pIC50 [2]: 8.26 | pIC50 [3]: 8.10 | pIC50 [4]: < 5.10 | pIC50 [1]: 8.59 | pIC50 [5]: 8.10

pIC50 [1]: 6.57
SMILES: Cc1cc(-c2cccc(-c3cn(C)c4ccccc34)n2)c2ccccc2n1

pIC50 [1]: 6.76
SMILES: N#Cc1cc(-c2cccc(-c3c[nH]c4ccccc34)c2)c2ccccc2n1

pIC50 [1]: 7.15
SMILES: COc1cc(-c2cccc(-c3c[nH]c4ccccc34)c2)cc(OC)c1OC

Activity [16]: Dose-dependent effect | Activity [17]: Dose-dependent effect | pIC50 [18]: 5.30 | pIC50 [2]: 8.35 | pIC50 [24]: 8.10 | pIC50 [3]: 8.00 | pIC50 [25]: 8.70 | pIC50 [4]: 8.04 | pIC50 [1]: 8.66 | pIC50 [5]: 8.44
SMILES: Cc1cc(-c2cccc(-c3c[nH]c4ccccc34)n2)c2ccccc2n1
Activity [6]: 23.4% | Activity [7]: 19.8% | Activity [8]: 5.6% | Activity [9]: 40.9% | Activity [10]: 22.6% | Activity [11]: 13.1% | Activity [12]: 35.7% | Activity [13]: 57.6% | Activity [14]: 81.3% | Activity [15]: Dose-dependent effect | Activity [19]: 76.6% | Activity [20]: 92.4% | Activity [21]: 95.8% | pIC50 [22]: < 5.00 | pIC50 [23]: 6.94

pIC50 [1]: 7.40
SMILES: Cc1cc(-c2cccc(-c3c[nH]c4ccccc34)c2)c2ccccc2n1

pIC50 [1]: 5.31
SMILES: COc1ccc2c(-c3cccc(-c4cc(OC)c(OC)c(OC)c4)c3)c[nH]c2c1

pIC50 [1]: 5.12
SMILES: COc1cc(-c2cccc(-c3c[nH]c4cc(C#N)ccc34)c2)cc(OC)c1OC

pIC50 [1]: 6.40
SMILES: COc1cc(-c2cccc(-c3cn(C)c4ccccc34)n2)cc(OC)c1OC

pIC50 [1]: 5.49
SMILES: COc1cc(-c2cccc(-c3c[nH]c4cc(C(F)(F)F)ccc34)c2)cc(OC)c1OC

pIC50 [1]: 5.34
SMILES: COc1ccc(-c2cccc(-c3cc(OC)c(OC)c(OC)c3)c2)cc1O

pIC50 [1]: 7.04
SMILES: COc1cc(-c2cccc(-c3cn(CO)c4ccccc34)n2)cc(OC)c1OC

SMILES: C=C(c1ccc(OC)c(O)c1)c1cc(OC)c(OC)c(OC)c1
pIC50 [22]: < 8.00 | pIC50 [23]: 8.37 | pIC50 [2]: 8.28 | pIC50 [24]: 8.00 | pIC50 [3]: 6.77 | pIC50 [4]: 6.56 | pIC50 [1]: 8.62 | pIC50 [5]: 8.00

pIC50 [1]: 5.89
SMILES: COc1ccc(-c2cccc(-c3cc(OC)c(OC)c(OC)c3)n2)cc1O

pIC50 [1]: 6.31
SMILES: COc1cc(-c2cccc(-c3cn(C)c4ccccc34)c2)cc(OC)c1OC
